Rows were chosen to be rich in hits. Some 1.2% of all compounds tested hit in one or more screens of this group.
A3A deaminase = human APOBEC3A DNA deaminase inhibition; recombinant A3A, FAM/TAMRA ssDNA deamination fluorescence; inhibition, % at 20 µM; hit rate 0.41% among 330,000;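 active = at least 40% inhibition at 20 µM here, with at most 30% in a related deaminase screen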
Target sequence (P31941 whole entry, looked up): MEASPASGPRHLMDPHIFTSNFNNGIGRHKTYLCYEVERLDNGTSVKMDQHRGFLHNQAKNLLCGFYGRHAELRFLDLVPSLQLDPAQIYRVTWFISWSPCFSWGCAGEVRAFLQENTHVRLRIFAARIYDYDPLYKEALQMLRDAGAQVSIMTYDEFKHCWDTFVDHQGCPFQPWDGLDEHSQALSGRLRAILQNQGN
FN deposition inh = fibronectin deposition inhibition; AH1F fibroblasts, Alexa488-fibronectin deposition fluorescence, overnight; inhibition, % at 12.6 µM; hit rate 0.086% among 350,000; AID 743247;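 active = mean inhibition across replicates of 30% or more, regardless of how many single replicates reach that level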
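Material: AH1F fibroblast monolayer depositing Alexa488-labelled fibronectin into matrix | Input: 10000 AH1F cells/well | Medium: DMEM plus 2% serum, read in PBS | Reagent: Alexa488-fibronectin, 24 nM final in well | Compound dosing: One dose per compound, pinned | Schedule: 1 h adhesion, overnight exposure | Measured by: Fluorescence at 485 nm excitation, 525 nm emission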
APOBEC3G inh = inhibitors of human APOBEC3G DNA deaminase | recombinant A3G, ssDNA deamination FAM/TAMRA fluorescence | Q9HC16 | hit rate 0.28% among 330,000 | inhibition, % at 20 µM;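 active = inhibition of at least 40% at 20 µM, with no more than 30% in the related APOBEC3A deaminase screen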
Target sequence (Q9HC16 whole entry, looked up): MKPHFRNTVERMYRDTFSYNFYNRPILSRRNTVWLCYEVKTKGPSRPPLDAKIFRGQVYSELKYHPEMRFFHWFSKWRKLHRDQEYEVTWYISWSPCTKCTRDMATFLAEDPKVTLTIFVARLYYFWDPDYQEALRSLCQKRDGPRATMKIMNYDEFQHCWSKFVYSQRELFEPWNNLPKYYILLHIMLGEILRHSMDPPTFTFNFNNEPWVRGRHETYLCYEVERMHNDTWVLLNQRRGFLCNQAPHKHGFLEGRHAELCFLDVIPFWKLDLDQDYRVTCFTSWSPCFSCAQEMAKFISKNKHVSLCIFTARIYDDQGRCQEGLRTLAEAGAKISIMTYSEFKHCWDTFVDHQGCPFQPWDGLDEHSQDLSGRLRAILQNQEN
ABHD5 PLIN5 PPI = ABHD5-PLIN5 protein interaction inhibition. Split G. princeps luciferase complementation, luminescence, 4 h. hit rate 0.78% among 360,000. Q00G26+Q8WTS1. AID 602281. inhibition, % at 4 µM;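 active = inhibition above the mean inhibition across every tested compound plus 3 SD, cut at about 22% in these data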
A3A conf = APOBEC3A (human) deaminase inhibition, confirmed; shares compounds with A3A deaminase; recombinant A3A, ssDNA deaminase UDG fluorescence assay; inhibition, % at 20 µM; hit rate 63% among 1,400;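 active = inhibition reaching a set limit, 80% of the first screen's cutoff, at 20 µM in any replicate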
UDG A3A counter = UDG inhibition in APOBEC3A counter-screen. AID 504714. UDG counterscreen, FAM/TAMRA uracil oligo fluorescence. shares compounds with A3A deaminase. 1,000 tested, under 10 active. inhibition, % at 20 µM; call rule not given here
A number is an active result; 0 = inactive; - = not tested or not shown.

SMILES	A3A deaminase	FN deposition inh	APOBEC3G inh	ABHD5 PLIN5 PPI	others
COc1ccc(C(=O)O)cc1OC	-	-	-	0
COc1cc2c(cc1OC)-c1c(OC)c(OC)cc3c1C(C2)N(C)CC3 (stereo not drawn)	0	-	0	0
COc1cc(/C=C(/C)[N+](=O)[O-])ccc1OCc1ccccc1Cl	0	-	0	89.7
CCN(CC)c1ccc(/C=C2/C(=O)NC(=O)N(Cc3ccco3)C2=O)cc1	0	0	0	0
COc1cc(/C=C2/C(=O)NC(=O)N(c3ccccc3)C2=O)ccc1O	0	0	0	0
FC(F)(F)CN1C[C@@H]2N[C@H](C1)C2c1ccc(Br)cc1 (stereo partly drawn)	-	0	-	-
COc1cc(C=C2C(=O)NC(=O)NC2=O)ccc1OCc1ccc([N+](=O)[O-])cc1	-	0	-	0
Cc1cccc(N2C(=O)NC(=O)/C(=C/c3ccc(N4CCOCC4)cc3)C2=O)c1	0	0	0	22.5
COc1ccc(CN2C(=O)NC(=O)/C(=C\c3cc(OC)c(OC)c(OC)c3)C2=O)cc1	0	0	0	0
C=C1C(C)C2C(Cc3ccccc3)NC(=O)C23OC(=O)/C=C/C(O)CCCC(C)C/C=C/C3C1O (stereo not drawn)	-	41.0	-	0
CN1C(=O)NC(=O)[C@]2(Cc3ccccc3N3CCN(c4ccccc4)CC32)C1=O (stereo partly drawn)	0	0	0	0
FC(F)(F)CN1C[C@@H]2C(c3ccccc3)[C@H](C1)N2CC1CC1 (stereo partly drawn)	-	0	-	-
COc1cc2c(cc1O)C[C@H]1NCCc3cc4c(c-2c31)OCO4	60.8	0	0	0	A3A conf=34.0
C/C=C/c1ccc(C2[C@H]3CNC[C@@H]2N3CC2CCCCC2)cc1 (stereo partly drawn)	-	0	-	-
CC(=O)N1C[C@@H]2C(c3ccccc3)[C@H](C1)N2C (stereo partly drawn)	-	0	-	-
O=[N+]([O-])c1cccc(O)c1	0	-	0	0
O=[N+]([O-])/C=C/c1c(Cl)cccc1Cl	-	0	-	22.2
CC(C)n1c(O)c(C2c3cc(Cl)ccc3Oc3[nH]c(=O)n(C(C)C)c(=O)c32)c(=O)[nH]c1=O (stereo not drawn)	-	-	-	37.2
CN(C)c1ccc(/C=C2/C(=O)NC(=O)N(Cc3ccco3)C2=O)cc1	59.7	0	0	0	A3A conf=38.9;UDG A3A counter=0
CCOP(=O)(CCP(=O)(OCC)OCC)OCC.C[CH2][Sn]([Cl])([Cl])[CH2]C	-	0	-	78.2
COCCNC(=O)Cn1cc(/C=C2\C(=O)NC(=O)N(c3ccccc3F)C2=O)c2ccccc21	0	0	0	0
COc1cccc(N2C(=O)/C(=C/c3ccc(C)o3)C(=O)NC2=S)c1	0	0	0	0
O=C1NC(=O)N(CCc2ccc(F)cc2)C(=O)/C1=C/c1ccco1	74.2	0	0	0	A3A conf=52.5;UDG A3A counter=0
C=CCN1[C@@H]2CN(S(C)(=O)=O)C[C@H]1C2c1ccccc1 (stereo partly drawn)	-	0	-	-
CN1[C@@H]2CN(CC3CC3)C[C@H]1C2c1ccc(Br)cc1 (stereo partly drawn)	-	0	-	-
SMILES	A3A deaminase	FN deposition inh	APOBEC3G inh	ABHD5 PLIN5 PPI	others
NC(N)=N/N=C/c1cn(-c2ccccc2)nc1-c1cccs1	0	34.6	0	0
C=C(C=O)CC1CC(O)[C@]2(C)OC3CC4OC5C[C@]6(C)O[C@]7(C)CCC8OC9C[C@]%10(C)OC%11C(C)=CC(=O)OC%11CC%10OC9C[C@@H](C)C8OC7CC6O[C@]5(C)CC5OC5C4OC3CC2O1 (stereo partly drawn)	0	-	0	22.1
COC(=O)C1=Nc2ccccc2/C1=C\c1c(O)n(-c2ccc(OC)cc2)c(=O)[nH]c1=O	0	0	0	37.6
CC(=O)OC(C)(C)/C=C/C(=O)C(C)(O)C1C(O)CC2(C)C3CC=C4C(CC(O)C(=O)C4(C)C)C3(C)C(=O)CC12C (stereo not drawn)	-	30.5	-	0
CC(C)NC(=O)N1C[C@@H]2N[C@H](C1)C2c1ccccc1 (stereo partly drawn)	-	0	-	-
CCOC(=O)[C@]12Cc3c(cc(OC)c(OC)c3OC)[C@H]1N(C)C(=O)c1cc(OC)ccc12	-	-	-	22.8
CCN1/C(=C\C=C\C2=[N+](CC)c3ccccc3C2(C)C)C(C)(C)c2ccccc21	0	-	0	46.1
COc1ccc(CN2C(=O)NC(=O)/C(=C\c3ccco3)C2=O)cc1	47.4	0	0	0	A3A conf=62.1;UDG A3A counter=0
C/C1=C\[C@@H](C)C/C=C/[C@H]2[C@@H]3O[C@]3(C)[C@@H](C)[C@H]3[C@H](Cc4c[nH]c5ccccc45)NC(=O)[C@]32C(=O)/C=C/C(=O)[C@@H]1O	0	-	0	69.6
CC(=O)c1c(O)n(-c2cccc(Cl)c2)c(=O)[nH]c1=O (tested in a mixture with another compound)	0	0	0	0
OC[C@@H]1Nc2ccc(C#Cc3cccnc3)cc2[C@H]2NCC[C@@H]12	-	0	-	-
CCOc1cc(/C=C2/C(=O)NC(=O)N(c3ccc(CC)cc3)C2=O)ccc1OC(=O)c1cccs1	0	-	0	22.0
O=[N+]([O-])c1cc(S(=O)(=O)c2ccc(O)c([N+](=O)[O-])c2)ccc1O	70.4	0	0	0	A3A conf=83.6;UDG A3A counter=0
COCCCNC(=O)Cn1cc(/C=C2\C(=O)NC(=O)N(c3ccccc3F)C2=O)c2ccccc21	0	-	0	27.0
O=C(O)c1cc[c]([Hg][Cl])cc1	0	-	0	82.4
O=c1c2ccccc2nc(-c2cccs2)n1-c1ccccc1	0	-	0	0
C=CCN1[C@@H]2CN(C(=O)NC(C)C)C[C@H]1C2c1ccc(Br)cc1 (stereo partly drawn)	-	0	-	-
Fc1ccc(CN2CC3NC(C2)C3c2ccc(Br)cc2)cc1 (stereo not drawn)	-	0	-	-
COc1ccc(N2C(=O)/C(=C/c3ccc(N(C)C)o3)C(=O)NC2=S)cc1	0	0	0	23.0
O=C1NC(=O)[C@]2(Cc3ccccc3N3CCN(c4ccccc4)CC32)C(=O)N1c1ccccc1 (stereo partly drawn)	0	31.3	0	0
CC(C)NC(=O)N1CC2C(c3ccccc3)C(C1)N2C (stereo not drawn)	-	0	-	-
COc1ccc(Cn2c(N)c(C(=O)NCc3ccco3)c3nc4ccccc4nc32)cc1	0	-	0	22.2
Cc1cccc(N=C2c3cc([N+](=O)[O-])ccc3-c3c2cc([N+](=O)[O-])cc3[N+](=O)[O-])c1	-	0	-	22.1
COc1ccc(OC(=O)N(C)C[C@H]2OCc3ccccc3-c3c(n(C)c4ccccc34)C(=O)N([C@@H](C)CO)C[C@H]2C)cc1	-	0	-	-
Cc1ccc(/C=C2/C(=O)NC(=O)N(CCc3ccc(F)cc3)C2=O)o1	0	-	0	0
FC(F)(F)CN1C[C@@H]2C(c3ccc(Br)cc3)[C@H](C1)N2CC1CC1 (stereo partly drawn)	-	0	-	-
